This note sets out measurements from ChEMBL document CHEMBL5500386, “Design, synthesis and bioactivity evaluation of 4-hydroxycoumarin derivatives as potential anti-inflammatory agents against acute lung injury and colitis” (Eur J Med Chem, 2024).

Calls of active or inactive are those of the source. The calls are words filed in the database; no cut-off is given here.

One series deals with Mus musculus. As to the kind of experiment: Protection against LPS-induced C57BL/6 mouse model of acute lung injury assessed as reduction in IL-6 level in serum at 20 mg/kg, po administered 3 times for every 12 hrs followed by LPS stimulation at 5 mg/kg and measured after 6 hrs by ELISA. Type of series: functional, organism-based. The settings on record: time 30.0 hrs. In outline:
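C57BL/6 mice, 6 per group. Gavaged at 20 mg/kg three times at 12 h intervals; controls received saline, and dexamethasone 20 mg/kg served as reference. After the last dose, LPS 5 mg/kg given intratracheally. At 6 h, blood collected for serum IL-6 by ELISA. Left lung lavaged with 3 × 200 μL saline, and BALF assayed for IL-6, total protein and neutrophil count. Mean ± SEM, n = 6.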
On the technique in general: In an ELISA, binding on a coated surface is turned into a signal by an enzyme label.

Series [1] relates to J774.A1. Nature of the series: Antiinflammatory activity in LPS-induced mouse J774.a1 cells assessed as inhibition of IL-6 production at 10 uM pretreated for 2 hrs followed by LPS stimulation and measured after 30 mins by ELISA relative to control. The following applies: time 2.5 hrs. The format is functional. In short, it runs like this: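 J774A.1 cells (DMEM, 10 % FBS, 37 °C) treated with 10 μM compound or 4-HC for 2 h, then LPS. After 30 min, IL-6 in medium measured by ELISA. Result is % inhibition, mean ± SEM of three independent experiments.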

Series [2] has as its system J774.A1. As to the kind of experiment: Cytotoxicity against mouse J774.A1 cells assessed as reduction in cell viability at 10 uM measured after 24 hrs by MTT assay. The format is toxicity, cell-based. The settings on record: j774.a1, 24 h. In short, it runs like this:
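J774A.1 cells seeded and incubated 24 h, then exposed to 10 μM compound for 24 h. MTT (5.0 mg/mL) added as 10 % for 4 h, formazan dissolved in DMSO with 30 min shaking, absorbance read at 490 nm. Expressed as % of control.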
(Formazan colour is commonly taken as a measure of viable cells.)

As for `C[C@@H]1C[C@H]2[C@@H]3CCC4=CC(=O)C=C[C@]4(C)[C@@]3(F)[C@@H](O)C[C@]2(C)[C@@]1(O)C(=O)CO`, in the series with Mus musculus, the outcome was Active.
As to `O=c1cc(OCCNCCCN2CCOCC2)c2ccccc2o1`, the inhibition at 10 µM in the series on J774.A1 [1] turned out to be 21.8%.
Turning to `CC(=O)N1CCN(CCCOc2cc(=O)oc3ccccc23)CC1`, the inhibition at 10 µM in the series on J774.A1 [1] was found to be 42.3%. In addition, the Activity result in the series with J774.A1 [2] is “Non-Toxic”.
`O=c1cc(OCCN2CCN(CCO)CC2)c2ccccc2o1`: in the series with J774.A1 [1], the inhibition at 10 µM amounted to 48.8%.
Take `CC1CCCN(CCCOc2cc(=O)oc3ccccc23)C1` (centres undefined): in the series with J774.A1 [1], the inhibition entry was “inactive”.
The same measure, in the same setting: the result for `O=c1cc(OCC2CO2)c2ccccc2o1` (centres undefined) reads “inactive”.
Take `O=c1cc(OCCNCCc2cccs2)c2ccccc2o1`: the inhibition at 10 µM with J774.A1 [1] turned out to be 34.7%.
Same read-out and setting: with `O=c1cc(OCc2cccc(F)c2)c2ccccc2o1` the figure was 4.36%; with `O=c1cc(OCCCN2CCCC2)c2ccccc2o1`, 39%; with `O=c1cc(OCCCNCCCN2CCCC2)c2ccccc2o1`, 54.4%.
Take `O=c1cc(OCCCCN2CCOCC2)c2ccccc2o1`: the inhibition result in the series with J774.A1 [1] was “inactive”.
Regarding `O=c1cc(O)c2ccccc2o1` [4-HYDROXYCOUMARINS], the inhibition at 10 µM with J774.A1 [1] turned out to be 17.3%.
For the compound `CN(C)CCCOc1cc(=O)oc2ccccc12`, in the series with J774.A1 [1], the inhibition result was “inactive”.
`O=c1cc(OCCCN2CCN(CCO)CC2)c2ccccc2o1`: the inhibition at 10 µM in the series with J774.A1 [1] was 51.3%. Moreover, the Activity entry in the series on J774.A1 [2] is listed as “Non-Toxic”.
As for `COc1cccc(COc2cc(=O)oc3ccccc23)c1`, the inhibition at 10 µM in the series with J774.A1 [1] worked out at 50.4%.
For the compound `O=c1cc(OCCOCCN2CCNCC2)c2ccccc2o1`, the inhibition at 10 µM in the series with J774.A1 [1] was determined as 50.1%. Besides, the Activity entry with J774.A1 [2] is reported as “Non-Toxic”.
Take `CCN1CCN(CCCOc2cc(=O)oc3ccccc23)CC1`: the inhibition at 10 µM in the series on J774.A1 [1] is 30.1%.
For the compound `COCCN1CCN(CCCOc2cc(=O)oc3ccccc23)CC1`, in the series on J774.A1 [1], the inhibition result was “inactive”.
The same measure, in the same setting: with `O=c1cc(OCCCNCCc2cccs2)c2ccccc2o1` the entry was “inactive”; with `O=c1cc(OCCN2CCN(C3CC3)CC2)c2ccccc2o1`, “inactive”.
`Cc1cc(C)cc(COc2cc(=O)oc3ccccc23)c1`: in the series on J774.A1 [1], the inhibition at 10 µM was found to be 17.5%.
In the case of `O=c1cc(OCCCNCCCN2CCOCC2)c2ccccc2o1`, the inhibition entry in the series with J774.A1 [1] is “inactive”.
As for `O=c1cc(OCCN2CCOCC2)c2ccccc2o1`, in the series on J774.A1 [1], the inhibition at 10 µM worked out at 17.5%.
Take `COCCN1CCN(CCOc2cc(=O)oc3ccccc23)CC1`: the inhibition result in the series with J774.A1 [1] was “inactive”.
Consider `CC1CCCN(CCOc2cc(=O)oc3ccccc23)C1` (centres undefined), for which the inhibition at 10 µM in the series on J774.A1 [1] worked out at 48.8%.
Still for that read-out and setting: the result for `CCN1CCN(CCOc2cc(=O)oc3ccccc23)CC1` reads 18.1%.

By inhibition is commonly meant the drop in the measured response relative to a control, in per cent.
